Experimental data taken from ChEMBL document CHEMBL1123644, “Potential antitumor agents. 53. Synthesis, DNA binding properties, and biological activity of perimidines designed as "minimal" DNA-intercalating agents” (J Med Chem, 1987).
Calls of active or inactive are those of the source. The rule behind the calls is not given here.

What was measured:
L1210 = test: In vitro growth inhibition of murine leukemia L1210 cells after 40 hours exposure.; format: functional, cell-based; settings: Mus musculus, L1210, 40 h
[1] = The pKa value spectrophotometrically in water at 25 degree Centigrade; format: physicochemical
P388 [2] = test: Percent increase in life span of drug treated tumor( P388 leukemia cells)-bearing animal compared to that of untreated tumor bearing control when treated at optimal dose; NA means not active compound inactive at all dose levels up to toxic ones; format: functional; settings: Mus musculus
P388 [3] = test: Optimal dose administered intraperitoneally as a solution in 0.1 mL of 30% v/v ethanol-water on days 1,5 and 9 after intraperitoneal inoculation of 10 e6 P388 leukemia cells; format: functional, Mus musculus
Nucleic Acid [4] = test: The compound was tested for DNA (from Escherichia coli plasmid pNZ116 ) binding constant to poly[d(A-T)] determined by ethidium bromide displacement; format: nucleic-acid assay
Outline: (§1)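 Binding constants to poly[d(A-T)] and poly[d(G-C)] were determined by ethidium bromide displacement.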

Nucleic Acid [5] = test: The compound was tested for DNA (from Escherichia coli plasmid pNZ116 ) binding constant to poly[d(G-C)] determined by ethidium bromide displacement; format: nucleic-acid assay; outline: as §1
P388 [6] = test: Percent increase in life span of drug treated tumor( P388 leukemia cells)-bearing animal compared to that of untreated tumor bearing control when treated at optimal dose; Compound inactive at all dose levels up to toxic ones; format: functional; settings: Mus musculus
P388 [7] = test: Percent increase in life span of drug treated tumor( P388 leukemia cells)-bearing animal compared to that of untreated tumor bearing control when treated at optimal dose; NA means not active; format: functional; settings: Mus musculus
P388 [8] = test: Percent increase in life span of drug treated tumor( P388 leukemia cells)-bearing animal compared to that of untreated tumor bearing control when treated at optimal dose; format: functional, Mus musculus
P388 [9] = test: Optimal dose administered intraperitoneally as a solution in 0.1 mL of 30% v/v ethanol-water on days 1,5 and 9 after intraperitoneal inoculation of 10 e6 P388 leukemia cells; ND means no data; format: functional, Mus musculus

| Compound | IC50 (L1210) [nM] | Log K (Nucleic Acid [4]) | Log K (Nucleic Acid [5]) | OD (P388 [3]) [mg/kg/day] | other results |
| --- | --- | --- | --- | --- | --- |
| CN(C)CCCNC(=O)CC1=Nc2cccc3cccc(c23)N1 | > 21000 |  |  |  |  |
| CN(C)CCCNC1=Nc2cccc3cccc(c23)N1 | 4000 |  |  |  |  |
| CN(C)CCCN1C=Nc2cccc3cccc1c23 | 15300 |  |  | 150 | pKa [1]: 5.1; ILS (P388 [2]): inactive |
| O=C(NCCN1CCOCC1)C1=Nc2cccc3cccc(c23)N1 | 14100 |  |  |  |  |
| CN(C)CCNC1=Nc2cccc3cccc(c23)N1 | 2500 | 5.77 | 5.9 | 65 | ILS (P388 [6]): inactive |
| CN(C)CCN1C=Nc2cccc3cccc1c23 | 20000 | 5.17 | 5.31 | 150 | pKa [1]: 4.64; ILS (P388 [6]): inactive |
| CN(C)CCCSC1=Nc2cccc3cccc(c23)N1 | 5700 |  |  |  |  |
| CN(C)CCNC(=O)CC1=Nc2cccc3cccc(c23)N1 | 16700 | 5.74 | 5.88 | 65 | ILS (P388 [7]): inactive |
| CN(C)CCN1C(=O)c2cccc3cccc(c23)C1=O | 1600 | 5.46 | 5.87 |  | ILS (P388 [8]): 31%; OD (P388 [9]): 150 mg/kg/day |
| CN(C)CCNC(=O)C1=Nc2cccc3cncc(c23)N1 | 21700 | 5.71 | 5.88 | 65 | ILS (P388 [6]): inactive |

The remaining molecules from weak to strong by IC50 (L1210), led by results:

| IC50 (L1210) [nM] | Log K (Nucleic Acid [4]) | Log K (Nucleic Acid [5]) | Compound | OD (P388 [3]) [mg/kg/day] | other results |
| --- | --- | --- | --- | --- | --- |
| 2200 |  |  | CN(C)CCCCN1C=Nc2cccc3cccc1c23 |  | pKa [1]: 5.3 |
| 1900 |  |  | CN(C)CCCCN1C(=O)c2cccc3cccc(c23)C1=O |  |  |
| 1800 | 5.78 | 6.1 | CN(C)CCSC1=Nc2cccc3cccc(c23)N1 | 150 | pKa [1]: 2.66; ILS (P388 [6]): inactive |
| 1500 |  |  | CN(C)CCCCNC(=O)C1=Nc2cccc3cccc(c23)N1 |  |  |
| 1300 |  |  | O=C(NCCN1CCCCC1)C1=Nc2cccc3cccc(c23)N1 |  |  |
| 1100 |  |  | CCN(CC)CCNC(=O)C1=Nc2cccc3cccc(c23)N1 |  |  |
| 870 |  |  | CN(C)CCCNC(=O)C1=Nc2cccc3cccc(c23)N1 |  |  |
| 440 | 6.51 | 6.51 | CN(C)CCNC(=O)C1=Nc2cccc3cccc(c23)N1 | 150 | pKa [1]: 1.74; ILS (P388 [6]): inactive |
